The results in this text go back to PubChem BioAssay AID1515 (The Scripps Research Institute Molecular Screening Center, 2009).

The whole screen tested about 220,000 compounds, of which about 440 (0.2%) were called active. Shown is part of a subset that was picked to be rich in actives. Unmarked numbers belong to inactive results.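 The calls were made as follows: active = inhibition above the campaign mean of all tested compounds plus 3 SD (cut at about 14% in these data); inactive = the rest.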

Chain of Serine hydrolase RBBP9 (Homo sapiens) (O75884 whole entry, looked up): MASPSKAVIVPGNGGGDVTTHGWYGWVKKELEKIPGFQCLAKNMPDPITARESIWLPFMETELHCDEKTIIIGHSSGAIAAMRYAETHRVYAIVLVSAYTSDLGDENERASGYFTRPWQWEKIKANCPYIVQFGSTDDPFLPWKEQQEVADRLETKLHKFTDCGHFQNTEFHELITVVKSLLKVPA

For the assay, the target named is Serine hydrolase RBBP9 (Homo sapiens) (UniProt O75884). The assay is described as follows: blockers of RBBP9 serine hydrolase labeling – biochemical, fluorescence polarization, FP-Rh probe, HTS, primary screen (AID 1515).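 Also: plate controls were DMSO wells with RBBP9 for no effect and wells lacking RBBP9 protein for full effect.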 The following applies: recombinant RBBP9, FP-Rh probe fluorescence polarization; at 7.94 µM; stronger effect = higher value. Summed up:
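Test system – recombinant human RBBP9 · Input – RBBP9 2.5 µM in dispensing solution, pre-mixing · Medium – Tris buffer pH 8.0, NaCl, Pluronic · Schedule – preincubation 30 min plus labeling 45 min at 25 °C · Measured by – fluorescence polarization · Measure – % inhibition · Controls – DMSO and no-protein wells · Replicates – one well per compound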
(Fluorescence polarisation rises when a labelled molecule tumbles more slowly, as on binding a larger partner.)
As usually defined, the inhibition is the relative decrease from the control value, in per cent. Take `COCCOC(=O)C1=C(C)Nc2nc(C)nn2C1c1ccccc1` (stereo not drawn): the inhibition was 0.85%.
As for `Cc1occc1C(=O)N1CCCc2ccccc21`, the inhibition was 7.03%.
Turning to `CC(=O)c1ccc(NC(=O)c2ccc3c(Cl)c4c(nc3c2)CCCC4)cc1`, the inhibition was -3.32%.
Turning to `Cc1ccnc(SCC(N)=O)n1`, the inhibition was -18.6%.
Take `CC[n+]1c(C)n(-c2ccccc2)c2ccc(NC(C)=O)cc21`: the inhibition was -7.36%.
The figure for `COc1cc(/C=N/NC(=O)Nc2ccccc2)ccc1OCCOc1ccccc1C` is 65.1% (active); for `CC1=C(C(=O)Nc2cc(C)ccn2)C(c2cnn(C)c2)C2=C(CC(c3ccccc3)CC2=O)N1` (stereo not drawn) it is -4.73%.
`O=C(COc1ccc(Cl)cc1)N1CCN(c2cccc(C(F)(F)F)c2)CC1`: the inhibition is -0.45%.
For `COc1ccc(C(=O)NN2C(=O)C3C(c4ccccc4)C=CC(c4ccccc4)C3C2=O)cc1` (stereo not drawn), the inhibition is -6.27%.
As for `O=C(N/N=C/c1c(Cl)[nH]c2ccccc12)c1sc2ccccc2c1Cl`, the inhibition is -18.2%.
For `COc1ccc(-n2nnnc2SCC(=O)NCc2cccs2)cc1`, the inhibition is -4.68%.
As for `CCOC(=O)N1CCN(C(=S)Nc2ccc(C)cc2C)CC1`, the inhibition was -5.94%.
As for `O=C(CN1CCN(c2ccc(Cl)cc2)CC1)NCc1cccs1`, the inhibition was -5.55%.
Under `Cc1ccc2cc(CCNC(=O)c3c(-c4ccccc4Cl)noc3C)c(=O)[nH]c2c1` stands -1.48%.
The figure for `CC(C)N(Cc1nc(-c2ccc3c(c2)OCO3)no1)CC1CCC(=O)N1` (stereo not drawn) is -10.1%.
On to `COc1ccc(-c2nnn(Cc3nc(N)nc(N4CCCCC4)n3)n2)cc1`, for which the inhibition was -9.6%.
In the case of `COc1ccc(NC(=O)Nc2ccc3nsnc3c2)cc1`, the inhibition is -1.59%.
In the case of `CCOC(=O)c1ccc(N=C2SC(C(=O)NC)CC(=O)N2CCc2ccccc2)cc1` (stereo not drawn), the inhibition is -5.9%.
As to `CC(C)C(=O)Nc1ccc(C(=O)NNC(=O)c2cccs2)cc1`, the inhibition is 3.67%.
In the case of `CC(C)c1ccc(NC(=S)NNc2ccc(Cl)c(C(=O)O)c2)cc1`, the inhibition is -0.79%.
In the case of `CC1CCC(NS(=O)(=O)c2ccc3c(c2)n(C)c(=O)c(=O)n3C)CC1` (stereo not drawn), the inhibition was -2.22%.
For `Brc1cc(/C=N/n2cnnc2)oc1Br`, the inhibition is -14.7%.
The figure for `O=C(CSCc1ccccc1)N1CCc2ccccc21` is -3.54%; for `Cc1ccnc(Nc2nc3ccccc3s2)n1` it is -1.41%; for `N#Cc1c(NC(=O)C2CC(Cl)=CCC2C(=O)O)sc2c1CCCCC2` (stereo not drawn) it is -6.51%.
`CCc1ccccc1NC1c2ccccc2C(=O)N1c1cccnc1` (stereo not drawn): the inhibition is 19.1% (active).
Consider `COC(=O)C1=C(C)N(C)C(=O)NC1c1ccc([N+](=O)[O-])o1` (stereo not drawn), for which the inhibition was 4.8%.
Consider `CCCC(NC(=O)c1ccco1)c1nc2ccccc2[nH]1` (stereo not drawn), for which the inhibition was 0.23%.
Take `CC(C)OCCCNC(=O)CNC(=O)c1cccs1`: the inhibition was 14.6% (active).
For `CSc1sc(C(=O)NNC(=O)c2ccc(Cl)cc2)c2c1C=CCC2`, the inhibition was -0.01%.
Consider `COc1cc(C2C(C(=O)OCCC#N)=C(C)NC3=C2S(=O)(=O)c2ccccc23)cc(OC)c1OC` (stereo not drawn), for which the inhibition is 21.6% (active).
Turning to `CN1CCN(CC(=O)Nc2cccc([N+](=O)[O-])c2)CC1`, the inhibition was 7.61%.
Turning to `CCNC(=S)NNC(=O)C1CCN(Cc2ccccc2)CC1`, the inhibition was -3.59%.
On to `CCOc1ccc2[nH]c(=O)c(C(c3nnnn3CCOC)N3CCOCC3)cc2c1` (stereo not drawn), for which the inhibition was 15.5% (active).
Under `CCCCCc1nnc(NC(=O)c2ccc(=O)n(C)n2)s1` stands -7.4%.
`CCC(=O)c1ccc(OCC(O)CN2CCN(c3cccc(C(F)(F)F)c3)CC2)cc1` (stereo not drawn): the inhibition is 17.3% (active).
With `CCSc1ccccc1C(=O)Nc1ccc2c(c1)OCO2`, the inhibition was -7.81%.
`O=C(O)CCS(=O)(=O)c1ccc(-c2ccccc2)cc1`: the inhibition is -1.5%.
`CC(C)OCC(O)CN1CCN(C(c2ccccc2)c2ccccc2)CC1` (stereo not drawn): the inhibition was 2.7%.
As to `COc1cc(/C=C2/C(=O)ON=C2C)ccc1OCc1ccccc1F`, the inhibition is -7%.
Under `O=C(CNc1ccc(F)cc1F)NC(=O)NCc1ccco1` stands 5.92%; under `Cc1ccc(C)c(Cn2cnc3c(oc4ccccc43)c2=O)c1`, -1.77%; under `O=S(=O)(NC1CC1)c1ccc2c3c(cccc13)CC2`, -3.01%.
Regarding `COc1ccccc1P(=O)(c1ccccc1)c1ccccc1NC(C)=O` (stereo not drawn), the inhibition was 4.53%.
For `O=C(CSc1nnc(SCc2ccc(Cl)cc2)s1)N/N=C/c1ccccc1Cl`, the inhibition was -7.13%.
For the compound `Cc1cc([N+](=O)[O-])nn1CC(=O)Nc1ccc(Cc2ccncc2)cc1`, the inhibition was -7.35%.
Take `CC(C)(C)C1CCC(C(=O)Nc2cccnc2)CC1` (stereo not drawn): the inhibition is -3.33%.
For `O=C(Nc1nc(-c2cccnc2)cs1)c1ccccc1F`, the inhibition was -5.59%.
For the compound `COc1cccc(-n2nc(C(=O)N3CCN(Cc4ccccc4)CC3)c3ccccc3c2=O)c1`, the inhibition is -0.83%.
The figure for `CSc1ccc(S(=O)(=O)NC2CCCCC2)cc1` is 0.08%; for `COc1ccc(S(=O)(=O)Nc2ccc(O)c(Sc3nc4ccccc4s3)c2)cc1` it is -4.18%.
`COc1cc(OC)cc(-c2nc(=S)n3ccsc3n2)c1`: the inhibition was 0.8%.
The figure for `COc1cc(/C=N/NC(=O)c2ccccc2)ccc1OS(=O)(=O)c1ccccc1` is -11.2%; for `C=CS(=O)c1sc(Cl)c(N2CCOCC2)c1[N+](=O)[O-]` (stereo not drawn) it is 17.3% (active).
For the compound `CCN(C(=O)Cc1nc(N)n[nH]1)C1(C(=O)Nc2ccccc2)CCCCC1`, the inhibition is 4.99%.
The figure for `CN(C)c1nnnn1-c1ccc(Cl)cc1` is 3.3%; for `COc1ccc(-c2noc(CN(C)S(=O)(=O)c3ccc(C)cc3)n2)cc1` it is -9.12%.
Regarding `Cc1cccc(-c2nc3c(c(SCC(=O)N4CCOCC4)n2)CCCC3)c1`, the inhibition was 11.1%.
